In publication PMC9161413 (ACS Omega, 2022):

Columns and labels:
[1] = tested on: L929 cells; assay: Inhibition of cell proliferation, MTT assay; assay type: cell-based, murine; settings: 24 h, 1–10 μM
[2] = tested on: ERK1/2 phosphorylation; assay: ERK1/2 phosphorylation in L929 cells, western blot; assay type: cell-based, murine; settings: 24 h, 5 μM
Method in brief: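 Subconfluent L929 cells were exposed 24 h at 5 μM in serum-free medium. Cells were lysed in RIPA with PMSF, orthovanadate and protease inhibitors, and 40–60 μg protein was resolved on 4–12 Bis-Tris gels onto PVDF. Blots were probed overnight at 4 °C for phospho- and total ERK1/2 (vinculin loading control), with fluorescent secondaries and infrared imaging. Phospho-signal was normalised to total protein; three independent experiments; one-way ANOVA with Tukey test.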

[3] = tested on: N-Cadherin expression; assay: N-cadherin expression in L929 cells, western blot; assay type: cell-based, murine; settings: 24 h, 5 μM, compared to untreated cells
Method in brief: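 L929 cells (subconfluent, serum-free medium) were treated 24 h at 5 μM. RIPA lysates containing phosphatase/protease inhibitors (40–60 μg protein) were separated on 4–12 Bis-Tris gels and blotted to PVDF. N-cadherin antibody was applied overnight at 4 °C, with vinculin as loading control and infrared fluorescence detection. Densitometry was normalised to total protein and expressed as percent of untreated cells; three independent experiments; ANOVA with Newman–Keuls test.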

[4] = tested on: VEGFR-1; settings: read-out: IC50 VEGFR-1; cited from earlier work
[5] = tested on: FGFR-2; settings: read-out: IC50 FGFR-2; cited from earlier work
[6] = tested on: PDGFR-α; settings: read-out: IC50 PDGFR-α; cited from earlier work
[7] = tested on: PDGFR-β; settings: read-out: IC50 PDGFR-β; cited from earlier work
[8] = tested on: MDA-MB-231 cells; assay: Cell internalization, cytofluorimetric assay, MDA-MB-231; assay type: cell-based, human; settings: 24 h, 5 μM
Method in brief: (§1)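 K562 cells (RPMI-1640, 5% FBS, 37 °C, 5% CO2) and MDA-MB-231 cells (DMEM with 4500 mg/L glucose, 10% FBS, 37 °C, 10% CO2) were treated 24 h at 5 μM. Flow cytometry detected the compound's intrinsic fluorescence (λexc 405 nm, λem 421 nm). Read-out was the percentage of cells above the untreated autofluorescence threshold; at least three independent experiments.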

[9] = tested on: VEGFR-3; settings: read-out: IC50 VEGFR-3; cited from earlier work
[10] = tested on: K562 cells; assay: Cell internalization, cytofluorimetric assay, K562; assay type: cell-based, human; settings: 24 h, 5 μM
Method in brief: as §1

[11] = tested on: FGFR-3; settings: read-out: IC50 FGFR-3; cited from earlier work

Compound | antiproliferative / cytostatic effect (in words) [1] | inhibition of ERK1/2 phosphorylation (in words) [2] | inhibition of N-Cad expression (in words) [3] | IC50 [4] | IC50 [5] | IC50 [6] | IC50 [7] | internalization / cell fluorescence (in words) [8] | IC50 [9] | internalization / cell fluorescence (in words) [10] | IC50 [11]
c(AmpLRGDL) [compound 6] | mild antiproliferative effect | no inhibition | stronger inhibitory effect |  |  |  |  |  |  |  | 
COC(=O)c1ccc2c(c1)NC(=O)/C2=C(\Nc1ccc(N(C)C(=O)CN2CCN(C)CC2)cc1)c1ccccc1 [nintedanib] | mild antiproliferative effect | efficiently inhibits | almost by half | 34 nM | 37 nM | 59 nM | 65 nM | efficiently internalized | 13 nM | efficiently internalized | […]
